Screens (PubChem BioAssay)
Many of the other results were omitted from the sample, so hits are more common in it than they were.
Cardio protect: myocardial damage modulation in H9c2 cells; H9c2 cardiomyocytes, H2O2 injury protection, ATPLite, 2 h; protection from H2O2 cell death, % at 20 µM; 360,000 tested, 0.63% active;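 active means compounds giving at least 50% protection of heart cells from peroxide-induced death in the single-dose screen, raw or plate-pattern-corrected value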;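 further: 0% = DMSO wells with peroxide and 100% = DMSO wells without peroxide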
iPSC survival up: hiPSC single-cell survival enhancement; ATPlite luminescence; 100% = ROCK inhibitor wells, 0% = DMSO; survival enhancement, % at 20 µM; 360,000 tested, 0.044% active; in the data active means survival enhancement above about 18%;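 further: cells exposed to compounds for 16 hours before the ATP read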
XBP1 UPR activ: activators of adaptive arm of unfolded protein response (XBP1); CHO-XBP1 luciferase reporter, IRE1-XBP1 UPR activation, luminescence; percent of tunicamycin response, DMSO as zero; activation, % at 20 µM; 330,000 tested, 0.33% active;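 active means versus positive control, 20 µM dose yields 30% or more activation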;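 further: 100% = tunicamycin at 10 µg/mL and 0% = DMSO only wells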
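Material: CHO-XBP1 cells stably carrying IRE1-XBP1-driven luciferase reporter / Amount: 1000 cells per well / Compound: 20 µM, 1% DMSO / Times: 6 h treatment, 37 °C / Detection: luciferase luminescence / Measure: % activation of reporter signal versus tunicamycin and DMSO controls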
CHOP inh: blocks CHOP induction under ER stress. AID 2732. 220,000 tested, 3.8% active. CHO-K1 CHOP-promoter luciferase, tunicamycin-induced, 15-18 h. inhibition, % at 10 µM;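 active means compounds that reduced the stress-induced luciferase reporter signal by more than about 70% of percent inhibition, limit read from the data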;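 further: 0% = tunicamycin plus vehicle and 100% = wells without tunicamycin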
CHOP UPR activ: apoptotic UPR (CHOP) activation; activation, % at 10 µM; 330,000 tested, 0.34% active; CHO-CHOP luciferase reporter, luminescence; percent of tunicamycin response over DMSO baseline;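 active means at 10 µM dose, activation of 40% or more, normalized to positive control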;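 further: 100% = tunicamycin at 10 µg/mL and 0% = DMSO alone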
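System: CHO-CHOP luciferase reporter cell line; amount: 500 cells/well; buffer or medium: F12 medium containing 10% fetal bovine serum; incubation: 6 h compound exposure at 37 °C after overnight seeding; measured by: luciferase luminescence after 10 min with Steady-Glo reagent; evaluation: % reporter activation, DMSO baseline versus tunicamycin full activation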
Starred values were filed as active, the others as inactive.

How did O=C(O)c1cc(N=Nc2c(O)ccc3ccccc23)cc(C(=O)O)c1 do in these assays?
Cardio protect: -3; iPSC survival up: 1; CHOP inh: 9

Results for Cc1nn(-c2ccc(F)cc2)c(Cl)c1/C=C1\C(=O)Nc2ccccc21 ?
Cardio protect: -2; iPSC survival up: 1; XBP1 UPR activ: 2; CHOP inh: 94*; CHOP UPR activ: 1

What do the screens show for `O=C(Nc1ccc(Cl)cc1)c1csc([C@@H]2O[C@H](CO)[C@@H](O)[C@H]2O)n1`?
Cardio protect: 3; iPSC survival up: -1

Results for Cc1cc(C(=O)CSc2nncs2)c(C)n1Cc1ccco1 ?
Cardio protect: -17; iPSC survival up: 0; XBP1 UPR activ: -8; CHOP inh: 11; CHOP UPR activ: 0

What do the screens show for `CC1(C(=O)Nc2ccc3c(c2)OCCO3)CCC(=O)N1C1CCN(Cc2ccccc2)CC1` (stereo not given)?
Cardio protect: 6; iPSC survival up: 0

What do the screens show for `CCOC(=O)c1c2ccc(OCC(=O)N/N=C/c3ccccc3C(F)(F)F)cc2n2ccccc12`?
CHOP inh: 96*

What do the screens show for `COc1cc(NC(=O)c2ccno2)cc(C(=O)Nc2cccc(C(F)(F)F)c2)c1`?
Cardio protect: 9; iPSC survival up: -2; XBP1 UPR activ: 0; CHOP inh: 10; CHOP UPR activ: -1

What do the screens show for `CCN(C[C@H]1N[C@@](CC)(C(=O)OC)[C@H]2C(=O)N(Cc3ccccc3)C(=O)[C@@H]12)S(=O)(=O)c1ccc(F)cc1`?
Cardio protect: 59*; iPSC survival up: 14; XBP1 UPR activ: 1; CHOP UPR activ: 2

How did CCCNC(=O)c1cc(C2CCCN(S(=O)(=O)c3cccs3)C2)on1 (stereo not given) do in these assays?
Cardio protect: -13; iPSC survival up: 1

Results for Cc1nn(C)cc1C(C(=O)NC1CCCCC1)N(C(=O)Cc1cccs1)c1ccc(Cl)cc1 (stereo not given) ?
Cardio protect: 55*; iPSC survival up: 0; XBP1 UPR activ: 0; CHOP inh: 31; CHOP UPR activ: 0

What do the screens show for `COC(=O)c1ccc(N=NNc2cccc(Br)c2)cc1`?
Cardio protect: -14; iPSC survival up: -1; CHOP inh: 91*

Results for C/C(=C\C(=O)c1ccc(C)cc1)Nc1cccc(O)c1 ?
Cardio protect: -9; iPSC survival up: 0; XBP1 UPR activ: 1; CHOP inh: 94*; CHOP UPR activ: 1

How did Nc1c(C(=O)NCc2ccccc2)c2nc3ccccc3nc2n1CCCN1CCOCC1 do in these assays?
Cardio protect: 38; iPSC survival up: 4; XBP1 UPR activ: 0; CHOP inh: 102*; CHOP UPR activ: 2

How did O=C1NC[C@@H](CCCCN2C[C@H](Cc3ccccc3)N(CCc3ccc(O)cc3)C(=O)C2=O)N(CCc2ccccc2)C1=O do in these assays?
iPSC survival up: -1

What do the screens show for `Cc1ccccc1/C=C1\OC(=O)c2ccccc21`?
Cardio protect: -9; iPSC survival up: 4; XBP1 UPR activ: 3; CHOP inh: 87*; CHOP UPR activ: 5

What do the screens show for `COc1cccc(CC(=O)OCC(=O)N(C)CC(=O)Nc2ccccc2Cl)c1`?
Cardio protect: -1; iPSC survival up: 1; XBP1 UPR activ: -2; CHOP UPR activ: 2

Results for Cc1noc(C)c1S(=O)(=O)N(C)C[C@H]1OCc2cnnn2CCCC(=O)N([C@H](C)CO)C[C@H]1C ?
Cardio protect: -4; iPSC survival up: 0

How did Cc1ccc(C(O)c2ncc(-c3ccccc3Cl)[nH]2)c(C)c1 (stereo not given) do in these assays?
Cardio protect: -13; iPSC survival up: 4

Results for COc1ccc(-c2cc(C(=O)NC(C)c3ccccn3)c3ccccc3n2)cc1OC (stereo not given) ?
Cardio protect: 55*; iPSC survival up: 0; XBP1 UPR activ: -1; CHOP UPR activ: 1

How did COc1ccc(/C=N/NC(=O)c2ccc(CSc3nc(C)cc(C)n3)cc2)cc1O do in these assays?
Cardio protect: 3; iPSC survival up: 5; XBP1 UPR activ: -2; CHOP inh: 7; CHOP UPR activ: -1

Results for CCCCCCCCCn1ccc(=N)cc1 ?
Cardio protect: -13; iPSC survival up: -1; XBP1 UPR activ: 7; CHOP inh: 76*; CHOP UPR activ: 11

How did Cc1noc(C)c1S(=O)(=O)NC(=O)C1(C)CCN1C(=O)c1ccc(C2CCCCC2)cc1 (stereo not given) do in these assays?
Cardio protect: -2; iPSC survival up: -2

Results for CCNc1ccc(Br)cc(C(=O)/C=C/c2ccc(Cl)cc2Cl)c1=O ?
Cardio protect: -7; iPSC survival up: -3; XBP1 UPR activ: 0; CHOP inh: 76*; CHOP UPR activ: 10

What do the screens show for `Cc1cc(C)cc(-n2c3nc4ccccc4nc3c3c(=O)n(Cc4ccco4)cnc32)c1`?
Cardio protect: 1; iPSC survival up: 0; XBP1 UPR activ: 0; CHOP inh: 103*; CHOP UPR activ: -2

What do the screens show for `O=C(Nc1cc(C(F)(F)F)ccc1N1CCOCC1)C1Cc2ccccc2CN1C(=O)c1ccco1` (stereo not given)?
Cardio protect: -1; iPSC survival up: 1; XBP1 UPR activ: -1; CHOP inh: 72*; CHOP UPR activ: -2

Results for O=C1CCC[C@@H]2C[C@@]3(C[C@@H]4CCN1[C@H]24)Nc1cc(Cl)c(Cl)cc1NC3=NCc1ccccc1 ?
Cardio protect: 5; iPSC survival up: 4

What do the screens show for `O=C(CCCOc1ccc(Cl)cc1Cl)N/N=C/c1ccc(Cl)cc1`?
Cardio protect: -2; iPSC survival up: -1; XBP1 UPR activ: -1; CHOP inh: 57; CHOP UPR activ: 1

How did COc1ccc(/C=N/Nc2nnc(-c3ncc[nH]3)c3ccccc23)cc1 do in these assays?
Cardio protect: 20; iPSC survival up: 0; XBP1 UPR activ: 7; CHOP inh: -12; CHOP UPR activ: 7

What do the screens show for `CC(=O)c1cccc(-c2ccnc3c2CC(C(=O)NCc2cccs2)O3)c1` (stereo not given)?
Cardio protect: 2; iPSC survival up: -3

What do the screens show for `CCOC(=O)c1ccc(NC(=O)Cn2nnc(-c3ccc(F)cc3)n2)cc1`?
Cardio protect: 4; iPSC survival up: 5; XBP1 UPR activ: 0; CHOP inh: 81*; CHOP UPR activ: -5

What do the screens show for `CCOc1cc(S(=O)(=O)NC2CCCCCC2)ccc1F`?
Cardio protect: -22; iPSC survival up: 7; XBP1 UPR activ: -2; CHOP inh: 76*; CHOP UPR activ: -1

Results for O=C(NCc1ccccc1)N1CCN(c2ccc(Cl)c(Cl)c2)CC1 ?
Cardio protect: -30; iPSC survival up: 0; XBP1 UPR activ: 3; CHOP inh: 76*; CHOP UPR activ: -1
